Experimental findings from ChEMBL document CHEMBL4041524, “Synthesis and Characterization of a Novel γ-Aminobutyric Acid Type A (GABAA) Receptor Ligand That Combines Outstanding Metabolic Stability, Pharmacokinetics, and Anxiolytic Efficacy” (J Med Chem, 2016) are described below.

For one data set, the system named is Rattus norvegicus. The experiment in a line: Toxicity in water-deprived Sprague-Dawley rat assessed as effect on water drinking time during nonpunished period up to 60 mg/kg, po administered 30 mins prior to testing. It is filed as organism-based. The note with it: in vivo, 0.5 h.
Data set [1] has as its target T1, GABA-A receptor; alpha-2/beta-3/gamma-2 (Homo sapiens, UniProt P18507+P28472+P47869).
T1 sequence (P18507 whole entry): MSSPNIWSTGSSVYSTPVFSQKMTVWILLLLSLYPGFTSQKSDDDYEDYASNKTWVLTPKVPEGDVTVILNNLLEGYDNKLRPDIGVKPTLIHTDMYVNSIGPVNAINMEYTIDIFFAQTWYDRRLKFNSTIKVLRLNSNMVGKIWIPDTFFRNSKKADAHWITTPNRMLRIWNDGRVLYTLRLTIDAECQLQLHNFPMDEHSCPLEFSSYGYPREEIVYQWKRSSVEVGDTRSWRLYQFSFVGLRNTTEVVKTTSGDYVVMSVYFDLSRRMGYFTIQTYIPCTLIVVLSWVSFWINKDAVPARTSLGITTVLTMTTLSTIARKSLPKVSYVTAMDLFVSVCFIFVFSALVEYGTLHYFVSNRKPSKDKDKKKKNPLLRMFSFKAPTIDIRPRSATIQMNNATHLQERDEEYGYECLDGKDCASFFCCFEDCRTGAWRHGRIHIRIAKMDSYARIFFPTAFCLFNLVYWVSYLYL
T1 sequence (P28472 whole entry): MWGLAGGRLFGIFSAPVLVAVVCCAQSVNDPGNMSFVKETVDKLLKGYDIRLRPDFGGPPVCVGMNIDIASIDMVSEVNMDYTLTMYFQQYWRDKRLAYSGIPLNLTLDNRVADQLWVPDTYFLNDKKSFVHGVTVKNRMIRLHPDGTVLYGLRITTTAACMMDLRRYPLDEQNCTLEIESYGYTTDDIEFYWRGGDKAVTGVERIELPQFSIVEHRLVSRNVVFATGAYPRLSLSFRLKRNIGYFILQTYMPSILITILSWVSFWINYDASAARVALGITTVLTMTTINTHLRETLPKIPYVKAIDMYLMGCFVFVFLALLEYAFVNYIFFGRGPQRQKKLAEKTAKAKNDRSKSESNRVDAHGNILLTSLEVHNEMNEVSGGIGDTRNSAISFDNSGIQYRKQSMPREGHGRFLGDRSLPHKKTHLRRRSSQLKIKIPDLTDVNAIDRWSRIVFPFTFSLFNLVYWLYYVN
T1 sequence (P47869 whole entry): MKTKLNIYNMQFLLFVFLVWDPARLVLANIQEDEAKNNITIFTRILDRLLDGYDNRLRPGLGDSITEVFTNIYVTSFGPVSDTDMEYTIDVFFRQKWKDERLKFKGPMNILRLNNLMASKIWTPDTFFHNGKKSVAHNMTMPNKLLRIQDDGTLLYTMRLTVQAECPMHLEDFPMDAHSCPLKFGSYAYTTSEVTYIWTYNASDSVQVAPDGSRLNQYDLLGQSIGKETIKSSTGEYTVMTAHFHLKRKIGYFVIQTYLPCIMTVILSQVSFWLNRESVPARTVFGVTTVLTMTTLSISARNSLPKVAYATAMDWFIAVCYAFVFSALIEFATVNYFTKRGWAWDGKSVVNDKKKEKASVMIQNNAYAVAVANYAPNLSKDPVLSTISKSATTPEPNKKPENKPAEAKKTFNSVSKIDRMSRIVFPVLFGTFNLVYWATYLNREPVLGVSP
The data set is described as follows: Modulation of recombinant human GABA alpha2beta3gamma2 receptor expressed in HEK293 cells assessed as change in GABA-induced current at -80 mV holding potential preincubated for 3 mins followed by co-administration of GABA by electrophysiology method. It is filed as cell-based.

The subject of data set [2] is Mus musculus. The data set is described as follows: Anxiolytic-like activity in Swiss Webster mouse marble burying model of anxiety assessed as suppression of marble burying activity at 30 mg/kg, ip administered 30 mins prior to test relative to vehicle-control. It is filed as functional, organism-based. Summed up: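 Male NIH Swiss Webster mice (n = 10) received vehicle or compound at 10 or 30 mg/kg i.p. 30 min before marble burying testing. Sedation-like behaviour was noted by observation. Analysis was ANOVA with Dunnett's test vs vehicle.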

The next data set relates to Plasma. The experiment in a line: Fraction unbound in rat plasma by equilibrium dialysis method. The class given is ADME, cell-free. Summed up: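 Fraction unbound was determined in vitro by equilibrium dialysis with rat plasma protein and rat brain.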
Data set [3] deals with Mus musculus. The data set is described as follows: Toxicity in Swiss mouse assessed as change in motor coordination by measuring number of falls from the rotating rod at 10 mg/kg, ip administered 30 mins prior to testing measured for 2 mins by rotarod test relative to control. The note with it: in vivo. It is filed as organism-based. Summed up: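 The same mice used for marble burying were placed on a rotarod at 4 r.p.m. for 2 min. No fall was scored success, one fall partial, and two falls failure.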

Data set [4] has as its target GABA-A receptor; alpha-3/beta-3/gamma-2 (Homo sapiens) (UniProt P18507+P28472+P34903). The experiment in a line: Modulation of recombinant GABA alpha3beta3gamma2 receptor (unknown origin) expressed in Xenopus laevis oocytes assessed as change in GABA-induced EC(3 to 6) current at 10 uM by two-electrode voltage clamp assay. The class given is cell-based. In outline:
(§1)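 Xenopus laevis oocytes expressing α1, α2, α3 or α5 β3γ2 GABAARs were recorded by two-electrode voltage clamp. Modulation of the GABA EC3-6 current (taken as 100%) was tested at 100 nM, 1 μM and 10 μM in the same cells. Values are mean ± SEM, n = 3–4.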

The nature of data set [5]: Clearance in femoral artery/vein cannulated Sprague-Dawley rat at 1 mg/kg, iv administered […] as single dose by LC-MS/MS analysis. The class given is ADME, organism-based. The note with it: in vivo. Summed up: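 Male Sprague-Dawley rats (n = 3 per time point) were dosed 1 mg/kg i.v. or 10 mg/kg i.p. Plasma concentrations were measured at set time points. Clearance, Vdss and T½ came from the i.v. arm, and AUC, Cmax and Tmax from the i.p. arm.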

In data set [6] the target is GABA-A receptor; alpha-2/beta-3/gamma-2 (Homo sapiens) (UniProt P18507+P28472+P47869). The experiment in a line: Modulation of recombinant GABA alpha2beta3gamma2 receptor (unknown origin) expressed in Xenopus laevis oocytes assessed as change in GABA-induced EC(3 to 6) current by two-electrode voltage clamp assay. The class given is cell-based. Summed up: as §1
For data set [7], the target named is T2, GABA-A receptor; alpha-5/beta-3/gamma-2 (Homo sapiens) (UniProt P18507+P28472+P31644). The experiment in a line: Modulation of recombinant GABA alpha5beta3gamma2 receptor (unknown origin) expressed in Xenopus laevis oocytes assessed as change in GABA-induced EC(3 to 6) current by two-electrode voltage clamp assay. The class given is cell-based. Summed up: as §1

The target in data set [8] is T2, GABA-A receptor; alpha-5/beta-3/gamma-2 (Homo sapiens). The data set is described as follows: Modulation of recombinant GABA alpha5beta3gamma2 receptor (unknown origin) expressed in Xenopus laevis oocytes assessed as change in GABA-induced EC(3 to 6) current at 1 uM by two-electrode voltage clamp assay. The class given is cell-based. Summed up: as §1
The test system of a further data set is Liver. The data set is described as follows: Metabolic stability in mouse liver microsomes assessed as compound remaining at 4 uM measured after 30 mins in presence of NADPH by LC-MS/MS analysis. The class given is ADME, microsome. The note with it: 0.5 h. Summed up: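 Human, mouse or rat liver microsomes were incubated with compound at 4 μM final for 30 min at 37 °C (n = 1). Percent of parent remaining was quantified by LC-MS/MS.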

A short description of data set [9]: Total plasma concentration in Sprague-Dawley rat at 10 mg/kg, ip measured after 4 hrs. It is filed as ADME, organism-based. In outline: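 Rats were given 10 mg/kg i.p. (n = 3), and total plasma and brain concentrations were measured at 4 h. Unbound concentrations were calculated as Fu × total concentration, and Kp,uu = Cu,brain/Cu,plasma.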

The source made the active and inactive calls. The calls are words filed in the database; no cut-off is given here.

Take `C#Cc1ccc2c(c1)C(c1ccccn1)=NCc1c(-c3cnco3)ncn1-2`: the Activity entry with Rattus norvegicus is “Non-Toxic”; in the data set on Mus musculus [3], “Toxic”; in [4] it was 332%; in data set [6], “Dose-dependent effect”; in data set [7], “Dose-dependent effect”; in data set [8], 158%. The EC50 in data set [1] stood at 118 nM. In addition, in the data set on Mus musculus [2], the outcome was Active. In the data set on Plasma, this compound registered a Fu of 25.9%. The same compound gave a clearance in data set [5] of 21.7 mL/min/kg. Moreover, the Stability with Liver was found to be 90%. Also, the concentration at 4 h in data set [9] amounted to 2130 nM.
